A word on the Tmax: it is the time at which the peak concentration occurs. By half-life is commonly meant the time needed for the level to fall by half in the phase considered. Read a low half-life as rapid decline. Broadly, the AUC is the area under the concentration-time curve, a measure of exposure. Broadly, the EC50 is the concentration at which the effect is half-maximal. A low value points to higher potency in that assay. A word on the ED50: it is the dose that gives a 50% effect, or the effect in half of the subjects. As usually defined, the Cmax is the peak of the concentration-time curve.

Data set [1] is described as follows: Tmax in Sprague-Dawley rat at 5 mg/kg, ip. The data set is classed as ADME, organism-based. The settings on record: in vivo. More on the design: dose 5 mg/kg, route intraperitoneal.
A short description of data set [2]: Half life in Sprague-Dawley rat at 1 mg/kg, ip. The following applies: in vivo. The format is ADME, organism-based. More on the design: dose 1 mg/kg, route intraperitoneal.
Data set [3] can be described thus: Stability in human liver microsomes assessed as remaining compound level at 1 uM incubated for 5 mins in presence of NADPH measured after 30 mins by LC/MS/MS method. The format is ADME. The settings on record: read-out: Stability. In short, it runs like this: (§1)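 Percent parent compound remaining after 30 min incubation with liver microsomes; n = 3.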
Data set [4] deals with Plasmodium falciparum. Description: Antimalarial activity against tightly synchronized Plasmodium falciparum K1 assessed as parasite stage accumulation index at schizonts stages at 10 uM treated at 6 to 30 hrs post-invasion by automated image mining based cytological profiling assay. The data set is classed as functional, organism-based.
Data set [5] in a line: Selectivity index, ratio of CC50 for human HepG2 cells to EC50 for Plasmodium falciparum. The format is toxicity, cell-based. The following applies: read-out: Ratio CC50/EC50. In short, it runs like this: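 Ratio of HepG2 CC50 (resazurin assay) to the highest EC50 among P. falciparum K1, HB3 and W2. Parasite EC50 values are means of two independent experiments, each run in duplicate.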

Data set [6] can be described thus: AUC in Sprague-Dawley rat at 5 mg/kg, ip. The data set is classed as ADME, organism-based. More on the design: dose 5 mg/kg, route intraperitoneal. The settings on record: plasma.
Data set [7] can be described thus: Half life in Sprague-Dawley rat at 5 mg/kg, ip. The data set is classed as ADME, organism-based. On the set-up: dose 5 mg/kg, route intraperitoneal. The following applies: in vivo.
Data set [8] is described as follows: Stability in mouse liver microsomes assessed as remaining compound level at 1 uM incubated for 5 mins in presence of NADPH measured after 30 mins by LC/MS/MS method. The settings on record: read-out: Stability. The format is ADME. In short, it runs like this: as §1
(In general: Liver microsomes are a subcellular fraction often used to study metabolism.)

Data set [9] deals with Plasmodium falciparum. Put plainly: Antimalarial activity against Plasmodium falciparum W2 by automated image mining based cytological profiling assay. The data set is classed as functional, organism-based. In short, it runs like this:
(§2)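 Parasite cultures in 384-well format, read by automated imaging. Infected erythrocytes detected by DAPI nuclear staining against WGA-AlexaFluor 488 host-cell stain, and viability by Mitotracker Red CMXRos. Total culture parasitaemia quantified. EC50 given as mean±SD of two independent experiments, each in duplicate.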

The test system of data set [10] is Plasmodium chabaudi. Description: Antimalarial activity against Plasmodium chabaudi infected in BALB/c mouse assessed as reduction in accumulation of ring-stage parasites level at 3 to 30 mg/kg, ip treated on day 1 to day 3 post-infection measured on day 4 post-infection by Giemsa staining based light microscopy. The data set is classed as functional, organism-based. The gist of the method: (§3)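 Groups of five BALB/c mice infected i.p. with 2 × 10^7 P. chabaudi-parasitized erythrocytes. Day 1 pre-treatment parasitaemia read from tail-blood thin smears, then i.p. dosing at 0.03, 0.3, 3, 10 or 30 mg/kg, repeated for two more days. Day 4 parasitaemia scored by light microscopy of Giemsa-stained thin smears; dose-response evaluated by probit analysis.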

Data set [11] has as its system Plasmodium chabaudi. Put plainly: Antimalarial activity against Plasmodium chabaudi infected in BALB/c mouse assessed as reduction in parasitaemia level treated intraperitoneally on day 1 to day 3 post-infection measured on day 4 post-infection by Giemsa staining based light microscopy. The following applies: for ED50: ip. The format is functional. The gist of the method: as §3

Data set [12] is described as follows: AUC in Sprague-Dawley rat at 1 mg/kg, ip. The data set is classed as ADME, organism-based. More on the design: dose 1 mg/kg, route intraperitoneal. The following applies: plasma.
Data set [13] can be described thus: Cmax in Sprague-Dawley rat at 1 mg/kg, ip. The format is ADME, organism-based. The following applies: in vivo. On the set-up: dose 1 mg/kg, route intraperitoneal.
The nature of data set [14]: Cmax in Sprague-Dawley rat at 5 mg/kg, ip. More on the design: dose 5 mg/kg, route intraperitoneal. The settings on record: in vivo. The data set is classed as ADME, organism-based.
Data set [15] deals with Plasmodium chabaudi. Put plainly: Antimalarial activity against Plasmodium chabaudi infected in BALB/c mouse assessed as reduction in blood parasitaemia level at 3 to 30 mg/kg, ip treated on day 1 to day 3 post-infection measured on day 4 post-infection by Giemsa staining based light microscopy. The data set is classed as functional, organism-based. The gist of the method:
as §3

For data set [16], the system named is Plasmodium falciparum. Description: Antimalarial activity against tightly synchronized Plasmodium falciparum K1 assessed as parasite stage accumulation index at trophozoites stages at 10 uM treated at 6 to 30 hrs post-invasion by automated image mining based cytological profiling assay. The format is functional, organism-based.
Data set [17] has as its system Plasmodium falciparum. Put plainly: Antimalarial activity against tightly synchronized Plasmodium falciparum K1 assessed as parasite stage accumulation index at late ring stages at 10 uM treated at 6 to 30 hrs post-invasion by automated image mining based cytological profiling assay. The data set is classed as functional, organism-based.
Data set [18] concerns Plasmodium falciparum. Put plainly: Antimalarial activity against Plasmodium falciparum HB3 by automated image mining based cytological profiling assay. The format is functional. The gist of the method:
as §2

Data set [19] deals with Plasmodium falciparum. Put plainly: Antimalarial activity against tightly synchronized Plasmodium falciparum K1 assessed as parasite stage accumulation index at early ring stages at 10 uM treated at 6 to 30 hrs post-invasion by automated image mining based cytological profiling assay. The data set is classed as functional, organism-based.
Data set [20] in a line: Tmax in Sprague-Dawley rat at 1 mg/kg, ip. The format is ADME, organism-based. More on the design: dose 1 mg/kg, route intraperitoneal. The settings on record: in vivo.
In data set [21] the test system is Plasmodium falciparum. Description: Antimalarial activity against Plasmodium falciparum K1 by automated image mining based cytological profiling assay. The data set is classed as functional, organism-based. The gist of the method: as §2

Activity calls are given as the source filed them. Where only a bound is given, the exact number is not on record here.

For `COc1ccc(CO[C@@H]([C@H](COC(c2ccccc2)(c2ccccc2)c2ccccc2)N=[N+]=[N-])[C@H](OCc2ccc(OC)cc2)c2cnc(N(C)C)nc2)cc1`, the Tmax in data set [1] was 4 h; in [20] it was 3.4 h. In addition, the half-life in [2] is 6.36 h; in data set [7] it was 5.78 h. In addition, the remaining at 30 min, 1 µM in data set [3] worked out at 89%. The result in the data set with Plasmodium falciparum [4], in the data set on Plasmodium falciparum [16], in the data set on Plasmodium falciparum [17] and in the data set on Plasmodium falciparum [19] was Active. For the same molecule, the selectivity ratio in data set [5] was above 1000. Besides, the AUC was found to be 26600 ng·h/mL in data set [6] and 8200 ng·h/mL in [12]. Further, the remaining at 0.5 h, 1 µM in [8] is 81.6%. The EC50 was 80 nM in the data set with Plasmodium falciparum [9], 80 nM in the data set with Plasmodium falciparum [18] and 92 nM with Plasmodium falciparum [21]. The inhibition entry in the data set on Plasmodium chabaudi [10] and in the data set with Plasmodium chabaudi [15] was “Active” throughout. Besides, the inhibition result in the data set with Plasmodium chabaudi [11] was “Dose dependent effect”. Also, the median effective dose (ED50) in the data set on Plasmodium chabaudi [11] was determined as 0.12 mg/kg. Moreover, the Cmax in [13] was determined as 1030 ng/mL; in data set [14], 3070 ng/mL.

`COc1ccc(CO[C@H]([C@H](OCc2ccc(OC)cc2)c2cnc(N(C)C)nc2)[C@@H](COC(c2ccccc2)(c2ccccc2)c2ccccc2)OS(C)(=O)=O)cc1`: the Tmax in data set [1] and in data set [20] was 1 h each time. Also, the half-life was 10.3 h in data set [2] and 10.6 h in data set [7]. Moreover, the remaining at 30 min, 1 µM in data set [3] turned out to be 88.1%. Moreover, the result with Plasmodium falciparum [4], in the data set on Plasmodium falciparum [16], in the data set on Plasmodium falciparum [17] and in the data set on Plasmodium falciparum [19] was Active. In addition, in data set [5], the selectivity ratio is above 680. Further, the AUC in data set [6] stood at 41300 ng·h/mL; in [12], 9790 ng·h/mL. Besides, the remaining at 0.5 h, 1 µM in data set [8] turned out to be 88.6%. The results for the EC50 in the data set with Plasmodium falciparum [9], in the data set on Plasmodium falciparum [18] and in the data set on Plasmodium falciparum [21] were 104 nM, 104 nM and 116 nM, respectively. The inhibition entry with Plasmodium chabaudi [10] and in the data set on Plasmodium chabaudi [15] was “Active” in each case. Moreover, the inhibition result in the data set on Plasmodium chabaudi [11] was “Dose dependent effect”. The ED50 in the data set on Plasmodium chabaudi [11] amounted to 0.32 mg/kg. Also, the Cmax in data set [13] was 1800 ng/mL; in data set [14] it was 12900 ng/mL.
